Shown are actives, neighbours in structure and some others; about 0.99% of the full set was active somewhere.
DDE Tn6 FP inh = DD(E)-Tn6 binding inhibition, primary FP screen | Fibrin DD(E) TRITC-Tn6 fluorescence polarization displacement | inhibition, % at 8.3 µM | actives 0.21% (n = 370,000);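 active means inhibition above a per-campaign cutoff: mean of compounds within control limits plus 3 SD, cut at about 15% in these data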;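 further: 0% = median of all compound wells on the plate and 100% = blocking peptide control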
Ins promoter up = MIN6 insulin promoter up-regulation | MIN6 insulin promoter-GFP reporter, high-content imaging; active compounds read high | z-score at 5 µM | actives 0.3% (n = 190,000);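 active means z-score above 3 at 5 µM with at least 500 cells counted in the well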
DDE Tn7 FP inh = inhibitors of Tn7 peptide binding to human fibrin DD(E); P02675; AID 720508; actives 0.13% (n = 370,000); inhibition, % at 8.3 µM; FP displacement of FITC-Tn7 peptide from fibrin DD(E); 0% = median of compound wells per plate;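 active means inhibition above the mean of compounds falling within the control limits plus 3 SD of them, cut at about 14% in these data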;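 further: 0% = plate median of compound wells and 100% = 10 µM Aha-Tn7 peptide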
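Assay system: human fibrin DD(E) protein / Input: 2 µM fibrin DD(E) / Benchmarks: high control of 10 µM Aha-Tn7 peptide / Measured by: fluorescence polarization of the labelled Tn7 tracer / Medium: Tris buffer with calcium and detergent, pH 7.8 / Timing: 10 min compound pre-incubation, 3 h probe incubation at room temperature / Repeats: one replicate per compound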
ABCB1 block = human ABCB1 inhibition, ABCG2 as counter-screen | CCRF-Adr cells, JC-1 efflux, flow cytometry | inhibition, % at 6.6 µM | AID 1326 | P08183 | actives 0.067% (n = 190,000); in the data active means inhibition above about 40%;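 further: 0% = vehicle and 100% = reference inhibitor; higher value means more JC-1 retained so stronger ABCB1 efflux block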
ABCG2 inh = inhibitors of human ABCG2 transporter, ABCB1 counter-screen | Q9UNQ0 | IgMXP3 cells, JC-1 efflux, flow cytometry | inhibition, % at 6.6 µM | actives 0.1% (n = 190,000) | AID 1325;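 active means inhibition above 80%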;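 further: 0% = DMSO and 100% = nicardipine control wells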
Target sequence (Q9UNQ0 whole entry, looked up): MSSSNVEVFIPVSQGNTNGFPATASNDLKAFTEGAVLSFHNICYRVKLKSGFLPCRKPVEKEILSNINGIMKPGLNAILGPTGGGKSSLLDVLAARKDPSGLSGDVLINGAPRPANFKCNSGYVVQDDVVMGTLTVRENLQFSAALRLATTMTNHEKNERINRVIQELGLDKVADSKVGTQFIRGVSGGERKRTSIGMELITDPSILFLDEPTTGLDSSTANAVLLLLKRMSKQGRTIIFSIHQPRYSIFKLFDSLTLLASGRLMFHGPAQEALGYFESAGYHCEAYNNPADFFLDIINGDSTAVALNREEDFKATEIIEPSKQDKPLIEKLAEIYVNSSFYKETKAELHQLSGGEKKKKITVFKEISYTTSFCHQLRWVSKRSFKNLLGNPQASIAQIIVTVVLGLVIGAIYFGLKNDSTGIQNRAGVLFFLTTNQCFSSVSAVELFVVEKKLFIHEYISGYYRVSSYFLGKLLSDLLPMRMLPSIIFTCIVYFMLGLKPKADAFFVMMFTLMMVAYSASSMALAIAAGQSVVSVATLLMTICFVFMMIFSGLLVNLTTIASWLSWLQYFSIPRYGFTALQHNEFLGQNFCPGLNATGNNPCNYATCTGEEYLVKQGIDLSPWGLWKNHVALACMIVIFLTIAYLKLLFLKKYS
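Read-out basis: Efflux inhibition in percent versus controls | Test system: ABCG2 IgMXP3 and barcoded ABCB1 CCRF-Adr cell mix | Quantity: 3 million cells/mL in well | Schedule: 10 min at 25 °C | Control set: Nicardipine as high control, DMSO as low control | Reagent: JC-1 as fluorescent efflux pump substrate | Signal: Flow cytometry of retained JC-1 fluorescence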
GRK2 aptamer HTS = inhibitors of human GRK2 displacing RNA aptamer; inhibition of aptamer binding, % at 10 µM; actives 0.59% (n = 330,000); P25098; bead flow cytometry, FAM-aptamer displacement from GRK2;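 active means inhibition of aptamer binding above 40%, roughly 3 SD of noise, on plates passing a quality check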;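 further: median bead fluorescence of bound FAM aptamer so fluorescent compounds give negative values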
DDE Tn6 FP ctr = counter-screen hit for Tn6 peptide-fibrin DD(E) binding disruption | shares compounds with DDE Tn6 FP inh | TRITC-Tn6 fluorescence polarization displacement; 0% = median of compound wells, not DMSO | inhibition, % at 8.3 µM | actives 2% (n = 680) | AID 720621;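 active means inhibition above the mean of test compounds lying between the control limits plus 3 SD of those, cut at about 14% in these data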;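 further: 0% = median of compound wells and 100% = wells with Aha-Tn7 blocking peptide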
Tn6 DDE conf = DD(E)-Tn6 binding inhibition, FP confirmation | actives 10% (n = 680) | inhibition, % at 8.3 µM | FP displacement of TRITC-Tn6 peptide from DD(E); 0% = per-plate median of test wells | AID 720631 | shares compounds with DDE Tn6 FP inh;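 active means inhibition above the mean of compounds lying within the control limits plus 3 SD, cut at about 16% in these data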;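 further: 100% = high control wells holding a competing inhibitor peptide at 10 µM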
Numbers without * were called inactive; · = no result shown.

SMILES	DDE Tn6 FP inh	Ins promoter up	DDE Tn7 FP inh	ABCB1 block	ABCG2 inh	GRK2 aptamer HTS	DDE Tn6 FP ctr	Tn6 DDE conf
COc1ccc(C=NNC(=O)c2cc(-c3ccc(C)c(C)c3)n[nH]2)cc1OCc1ccccc1	16*	·	-6	·	·	·	2	2
COc1ccc(NC(=O)c2oc3ccccc3c2NC(=O)c2ccc(OC)c(OC)c2)c(OC)c1	9	·	-6	·	·	·	·	·
CN1C2CCCC1CC(NC(=O)c1nn(C)c3ccccc13)C2 (centres undefined)	8	·	0	·	·	·	·	·
Cc1cc(NS(=O)(=O)c2ccc(NC(=O)Cc3ccc(Cl)c(Cl)c3)cc2)on1	-7	·	-2	·	·	·	·	·
COC(=O)[C@@]12CCCCC3=C1N(CCC3)C(=O)[C@H]2CC(=O)NCCCCc1ccccc1	-4	·	-5	·	·	·	·	·
Cc1ccc(NC(=O)C(C)Sc2nnc(C)n2C)cc1 (centres undefined)	15*	·	-3	·	·	0	6	1
O=C(c1ccncc1)N1CC[C@H]2[C@H](CCCN2Cc2cc(F)cc(F)c2)C1	5	·	9	·	·	·	·	·
Cc1ccc(NC(=O)C2CCC(=O)N2)cc1C (centres undefined)	3	0.37	-7	1	1	0	·	·
N#Cc1ccc(-c2nc3ccc(Cl)cn3c2Cc2ccccc2)cc1	0	·	4	·	·	·	·	·
COC(=O)C[C@H]1CC[C@@H]2[C@H](COc3ccc(NC(=O)c4cnccn4)cc3C(=O)N2C)O1	-4	·	-2	·	·	·	·	·
COC(=O)/C(=C/Nc1ccc(O)cc1)[N+](=O)[O-]	46*	·	1	0	3	0	1	-6
O=C1c2cccc(NCCCNCCO)c2C(=O)c2cccc(NCCCNCCO)c21	21*	·	-6	·	·	·	7	32*
C=C(C)Cn1c(SCC(=O)NN=Cc2c(O)ccc3ccccc23)nnc1-c1ccc(Br)cc1	-5	·	-2	·	·	·	·	·
CCC(=O)N(c1ccccc1)C1CCN(C(=O)C(Cc2ccccc2)NC(C)=O)CC1 (centres undefined)	-3	·	1	·	·	·	·	·
Cc1c(C(=O)NCc2ccc3c(c2)cc(C)n3C)cccc1[N+](=O)[O-]	24*	0.22	2	0	5	1	-4	-7
COc1ccc(NC(=O)C(c2cc3c(cc2[N+](=O)[O-])OCO3)N(C)C)cc1 (centres undefined)	15*	-0.04	-9	2	11	0	-3	-6
O=NN(CC(=O)NNc1ccccc1)CC(=O)NNc1ccccc1	-1	·	7	·	·	·	·	·
COC(=O)[C@]12C[C@H](CC(=O)NCc3cccc4ccccc34)C(=O)N(Cc3ccco3)C1=C[C@H](C(C)C)O[C@@H]2C1CC1	1	·	1	·	·	·	·	·
CCn1ccc(=N)cc1	20*	0.99	5	1	4	2	3	-8
Cc1ccccc1NC(=O)c1ccccc1NC(=O)c1ccco1	16*	-0.16	4	0	19	7	2	3
CCSC1=NCCN1S(=O)(=O)c1ccc(Cl)cc1	-8	-0.84	3	0	0	2	·	·
O=C(N[C@H](C(=O)N1CCC[C@H]1C(=O)NCCc1ccccc1Cl)C1CCCCC1)c1ccccc1	0	·	-4	·	·	·	·	·
CCOc1ccc(NC(=O)C(C)Sc2nnc(C)n2C)cc1 (centres undefined)	1	·	1	1	2	1	·	·
C/C(=C\C(=O)c1ccccc1)Nc1ccc(O)cc1	17*	-0.63	-6	0	0	2	-6	-7
Cc1cc(N)ccc1N1CCCC1	·	-0.27	·	0	4	0	·	·
COc1ccc(NC(=O)COC(=O)c2c3c(nc4ccccc24)CCCC3)cc1	-14	0.36	-4	0	0	3	·	·
CC(=O)N1CCN=C1SCc1ccc(Br)cc1	20*	-0.68	8	0	3	0	3	2
NS(=O)(=O)c1ccc(NC(=O)CSc2nc3ccccc3c(=O)n2-c2ccc(Br)cc2)cc1	27*	·	-3	·	·	·	1	8
CCOC(=O)[C@]12CCCC=C1N(CCCOC)C(=O)[C@@H]2CC(=O)N1CCCC1	-6	·	-7	·	·	·	·	·
Cc1cc(Br)cn2c(Cc3ccsc3)c(-c3cccc(Cl)c3)nc12	18*	·	-1	·	·	·	11	6
